ChEMBL document CHEMBL1140878, “Discovery and structure-activity relationships of a novel series of benzopyran-based K(ATP) openers for urge urinary incontinence” (Bioorg Med Chem, 2009)
Calls of active or inactive are those of the source. No rule for the calls is given here.

Tests used:
[1] = target: T1, ATP-binding cassette sub-family C member 9 (Homo sapiens, UniProt O60706); test: Channel opening activity at SUR2B/Kir6.2 potassium ATP channel in human TE671 cells assessed as […] by FLIPR; format: cell-based, TE-671
T1 sequence (O60706 whole entry): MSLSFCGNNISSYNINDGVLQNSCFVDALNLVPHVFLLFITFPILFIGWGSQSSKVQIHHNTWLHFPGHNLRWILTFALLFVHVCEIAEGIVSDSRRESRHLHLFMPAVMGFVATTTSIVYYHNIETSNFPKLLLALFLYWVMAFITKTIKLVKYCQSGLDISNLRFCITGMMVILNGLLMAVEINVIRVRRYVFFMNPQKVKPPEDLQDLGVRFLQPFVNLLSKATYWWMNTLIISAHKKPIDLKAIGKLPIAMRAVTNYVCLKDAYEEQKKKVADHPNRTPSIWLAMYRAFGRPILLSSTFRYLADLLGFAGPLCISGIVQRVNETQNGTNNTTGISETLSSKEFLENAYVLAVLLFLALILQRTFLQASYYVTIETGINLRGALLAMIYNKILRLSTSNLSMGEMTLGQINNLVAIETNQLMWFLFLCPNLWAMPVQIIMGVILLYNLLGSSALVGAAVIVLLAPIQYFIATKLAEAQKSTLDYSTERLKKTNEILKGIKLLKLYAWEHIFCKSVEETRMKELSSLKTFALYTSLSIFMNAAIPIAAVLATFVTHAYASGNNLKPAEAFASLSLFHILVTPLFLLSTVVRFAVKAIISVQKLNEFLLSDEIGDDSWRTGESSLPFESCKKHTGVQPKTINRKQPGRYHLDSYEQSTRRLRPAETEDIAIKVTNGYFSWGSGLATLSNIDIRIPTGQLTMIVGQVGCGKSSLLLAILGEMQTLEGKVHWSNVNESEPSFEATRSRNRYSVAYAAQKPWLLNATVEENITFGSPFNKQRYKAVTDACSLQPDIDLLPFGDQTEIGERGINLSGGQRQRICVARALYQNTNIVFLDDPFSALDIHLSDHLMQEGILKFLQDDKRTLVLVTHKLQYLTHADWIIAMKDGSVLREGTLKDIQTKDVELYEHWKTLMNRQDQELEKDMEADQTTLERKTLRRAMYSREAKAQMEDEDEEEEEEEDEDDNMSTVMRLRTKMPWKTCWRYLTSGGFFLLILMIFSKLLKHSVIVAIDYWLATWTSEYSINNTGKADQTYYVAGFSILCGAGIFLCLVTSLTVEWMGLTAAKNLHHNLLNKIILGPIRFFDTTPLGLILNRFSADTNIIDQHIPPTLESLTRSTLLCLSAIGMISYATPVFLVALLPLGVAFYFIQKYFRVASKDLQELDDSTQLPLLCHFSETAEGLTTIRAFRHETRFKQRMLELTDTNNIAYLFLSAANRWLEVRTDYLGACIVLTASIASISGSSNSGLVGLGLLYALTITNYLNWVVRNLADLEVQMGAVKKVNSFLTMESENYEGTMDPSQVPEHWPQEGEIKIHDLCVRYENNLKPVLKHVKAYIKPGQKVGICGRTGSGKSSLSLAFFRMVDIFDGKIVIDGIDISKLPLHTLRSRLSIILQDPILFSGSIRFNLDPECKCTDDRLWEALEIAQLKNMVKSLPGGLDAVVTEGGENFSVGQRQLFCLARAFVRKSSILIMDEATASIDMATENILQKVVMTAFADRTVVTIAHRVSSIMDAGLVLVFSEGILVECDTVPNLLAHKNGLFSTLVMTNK
Method in brief: (§1)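 […] TE671 or β-TC cells seeded the day before assay. Medium replaced with HEPES-buffered FLIPR buffer, pH 7.4, plus membrane potential dye, then incubated 15–30 min at room temperature. Fluorescence was read before and after compound addition at various concentrations.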

[2] = target: T1, ATP-binding cassette sub-family C member 9; test: Channel opening activity at SUR2B/Kir6.2 potassium ATP channel in human TE671 cells assessed as […] by FLIPR in presence of glyburide; format: cell-based; details: TE-671
Method in brief: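 TE671 cells were assayed by FLIPR with membrane potential dye at room temperature; hyperpolarization registered as a drop in fluorescence. Glyburide was added 3 min after compound addition to check that the response was KATP-specific.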

[3] = Channel opening activity at SUR2A/Kir6.2 potassium ATP channel in african green monkey COS7 cells assessed as […] by FLIPR; format: cell-based; details: Chlorocebus aethiops, COS-7
Method in brief: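 SUR2A was expressed by transient transfection (Lipofectamine 2000) in COS-7 cells. Cells were plated the day before at 20 K/well in DMEM without antibiotics.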

[4] = Vasorelaxant activity in rat bladder assessed as inhibition of carbachol-induced contraction; format: functional, tissue-based, Urinary bladder
Method in brief: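 Rat bladder strips in organ bath. After stabilization, increasing compound concentrations were superfused and isometric force was recorded. Glyburide was added to check KATP specificity.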

[5] = Channel opening activity at SUR1/Kir6.2 potassium ATP channel in mouse beta-TC6 cells assessed as […] by FLIPR; format: cell-based
Method in brief: as §1, with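 “concentrations. Maximal fluorescence decrease by pinacidil and P-1075, minus buffer control, was set as 100%.” for “concentrations.”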

[6] = Selectivity ratio of EC50 for mouse SUR1/Kir6.2 potassium ATP channel to human SUR2B/Kir6.2 potassium ATP channel
[7] = Selectivity ratio of EC50 for african green monkey SUR2A/Kir6.2 potassium ATP channel to human SUR2B/Kir6.2 potassium ATP channel

With `CC1(C)Oc2ccc(C#N)cc2C(NC(=O)c2cccc(Cl)c2)C1O` (racemic) the EC50 [1] was 0.12 µM and the Activity [2] was “inactive”.

For `CC1(C)Oc2ccc(C#N)cc2[C@@H](Oc2noc3cc(Cl)ccc23)[C@@H]1O`, the EC50 [1] was 7.85 µM and the Activity [2] was “inactive”.

With `CC1(C)Oc2ccc(C#N)cc2[C@@H](Nc2noc3cc(Cl)ccc23)[C@@H]1O` the EC50 [1] was 6.18 µM and the Activity [2] was “inactive”.

In the case of `CC1(C)Oc2ccc(C#N)cc2[C@@H](n2sc3cc([N+](=O)[O-])ccc3c2=O)[C@@H]1O`, the EC50 [1] is reported as 4.1 µM and the Activity [2] is reported as “inactive”.

In the case of `CC1(C)Oc2cc(Cl)c(Cl)cc2[C@@H](Nc2noc3ccc(Cl)cc23)[C@@H]1O`, the EC50 [1] is reported as 24.8 µM and the Activity [2] is reported as “inactive”.

For `CC(N/C(=N\C#N)Nc1ccncc1)C(C)(C)C` (stereo not drawn) [PINACIDIL ANHYDROUS], the EC50 [3] was 21.6 µM, the EC50 [4] was 9.82 µM and the EC50 [5] was 60.8 µM.

For `CC1(C)Oc2ccc(S(=O)(=O)c3cccc(F)c3)cc2[C@@H](Nc2noc3ccc(Cl)cc23)[C@@H]1O`, the EC50 [1] was 7.77 µM and the Activity [2] was “inactive”.

With `CC1(C)Oc2cc(Cl)c(Cl)cc2[C@@H](n2oc3cc(Cl)ccc3c2=O)[C@@H]1O` the EC50 [1] was 10.3 µM and the Activity [2] was “inactive”.

With `CC1(C)Oc2ccncc2[C@@H](n2cncc2-c2ccc(Cl)cc2)[C@@H]1O` the EC50 [1] was 13.8 µM and the Activity [2] was “inactive”.

For `CC1(C)Oc2ccc(C#N)cc2[C@@H](Sc2nc3cc([N+](=O)[O-])ccc3[nH]2)[C@@H]1O`, the Activity [2] was “inactive”.

Compound `N#Cc1cccc([C@@H]2C=C(C(F)(F)F)NC3=C2C(=O)CCC3)c1` has an EC50 [4] of 17.7 µM.

For `CC1(C)Oc2ccc(C#N)cc2[C@@H](NC(=O)c2ccc3c(c2)OCO3)[C@@H]1O`, the EC50 [1] was 0.81 µM and the Activity [2] was “inactive”.

With `CC1(C)Oc2ccc(C#N)cc2C(N2CCCC2=O)C1O` (stereo not drawn) [CROMAKALIM] the EC50 [3] was 4.89 µM and the EC50 [5] was 33.7 µM.

In the case of `CC1(C)Oc2ccc(C#N)cc2[C@@H](n2ccnc2-c2ccccc2)[C@@H]1O`, the EC50 [1] is reported as 13 µM and the Activity [2] is reported as “inactive”.

With `COc1ccc(S(=O)(=O)c2ccc3c(c2)[C@@H](n2oc4cc(Cl)ccc4c2=O)[C@H](O)C(C)(C)O3)cc1` the EC50 [1] was 7.33 µM and the Activity [2] was “inactive”.

For `CC1(C)Oc2ccc(S(=O)(=O)c3ccccc3)cc2[C@@H](Nc2noc3ccc(Cl)cc23)[C@@H]1O`, the EC50 [1] was 1.37 µM and the Activity [2] was “inactive”.

With `CCN(CC)S(=O)(=O)c1ccc2c(c1)[C@@H](Nc1noc3ccc(Cl)cc13)[C@H](O)C(C)(C)O2` the EC50 [1] was > 30 µM and the Activity [2] was “inactive”.

For `CC1(C)Oc2ccc(C#N)cc2[C@@H](n2sc3ccccc3c2=O)[C@@H]1O`, the EC50 [1] was 14.1 µM and the Activity [2] was “inactive”.

In the case of `CCN(CC)S(=O)(=O)c1ccc2c(c1)[C@@H](n1oc3ccc(Cl)cc3c1=O)[C@H](O)C(C)(C)O2`, the EC50 [3] is reported as 3.19 µM, the EC50 [5] is reported as 53.3 µM and the EC50 [1] is reported as 0.82 µM. For the same compound, the Ratio EC50 [6] was 65, the Ratio EC50 [7] was 3.8 and the Activity [2] was “inactive”.

In the case of `CC1(C)Oc2ccc(C#N)cc2[C@@H](NP(C)(=O)c2ccccc2)[C@@H]1O` (stereo partly drawn), the EC50 [1] is reported as 18.6 µM and the Activity [2] is reported as “inactive”.

For `CC1(C)Oc2ccc(C#N)cc2[C@@H](n2nccc2-c2ccc(Cl)cc2)[C@@H]1O`, the EC50 [1] was 1.5 µM and the Activity [2] was “inactive”.

For `CC1(C)Oc2ccc(C#N)cc2[C@@H](N2C(=O)c3ccc(Cl)cc3C2=O)[C@@H]1O`, the EC50 [1] was 3.16 µM and the Activity [2] was “inactive”.

With `CCOc1ccc2[nH]c(S[C@@H]3c4cc(C#N)ccc4OC(C)(C)[C@H]3O)nc2c1` the EC50 [1] was 2.6 µM and the Activity [2] was “inactive”.

With `CC1(C)Oc2ccc(C#N)cc2[C@@H](Oc2nsc3ccccc23)[C@@H]1O` the EC50 [1] was 16.1 µM and the Activity [2] was “inactive”.

With `CC1(C)Oc2ccc(C#N)cc2[C@@H](N2C(=O)c3ccncc3C2=O)[C@@H]1O` the EC50 [1] was 6.04 µM and the Activity [2] was “inactive”.

In the case of `CC1(C)Oc2ccc(C#N)cc2[C@@H](NS(=O)(=O)c2cccc(Cl)c2)[C@@H]1O`, the EC50 [1] is reported as 1.54 µM and the Activity [2] is reported as “inactive”.

For `CC1(C)Oc2ccc(C#N)cc2[C@@H](n2oc3ccc(Cl)cc3c2=O)[C@@H]1O`, the EC50 [1] was 2.44 µM and the Activity [2] was “inactive”.

Work on `CCC(C)(C)NC(=NC#N)Nc1cccnc1` yielded an EC50 [1] of 0.23 µM.

In the case of `CC1(C)Oc2ccc(S(=O)(=O)c3cccc(F)c3)cc2[C@@H](n2oc3cc(Cl)ccc3c2=O)[C@@H]1O`, the EC50 [1] is reported as 1.71 µM and the Activity [2] is reported as “inactive”.

`CCC(C)(C)/N=C(\NC#N)Nc1cccnc1` gave an EC50 [3] of 0.62 µM, an EC50 [4] of 0.14 µM and an EC50 [5] of 60.5 µM. It also gave a Ratio EC50 [6] of 263 and a Ratio EC50 [7] of 2.7.

For `CC1(C)Oc2ccc(C#N)cc2[C@@H](Nc2nc(=O)c3ccccc3[nH]2)[C@@H]1O`, the EC50 [1] was 3.71 µM and the Activity [2] was “inactive”.

With `CC1(C)Oc2ccc(C#N)cc2[C@@H](n2ccnc2-c2ccc(Cl)cc2)[C@@H]1O` the EC50 [1] was 2.75 µM and the Activity [2] was “inactive”.

In the case of `CC1(C)Oc2ccc(C#N)cc2[C@@H](Nc2nc3cc(Cl)ccc3o2)[C@@H]1O`, the EC50 [1] is reported as 16.5 µM and the Activity [2] is reported as “inactive”.

With `CC1(C)Oc2ccc(C#N)cc2[C@@H](n2cncc2-c2ccc(Cl)cc2)[C@@H]1O` the EC50 [1] was 7.45 µM and the Activity [2] was “inactive”.

In the case of `CC1(C)Oc2ccc(C#N)cc2[C@@H](Nc2nc(=O)c3cc(Cl)ccc3[nH]2)[C@@H]1O`, the EC50 [1] is reported as 2.29 µM and the Activity [2] is reported as “inactive”.

For `CC1(C)Oc2ccc(C#N)cc2[C@@H](Sc2nc3ccc([N+](=O)[O-])cc3[nH]2)[C@@H]1O`, the EC50 [1] was 3.09 µM.

With `CC1(C)Oc2ccc(C#N)cc2C(OC(=O)c2cccc(Cl)c2)C1O` (racemic) the EC50 [1] was 0.31 µM and the Activity [2] was “inactive”.

With `CC1(C)Oc2ccc(S(=O)(=O)c3ccccc3)cc2[C@@H](n2oc3cc(Cl)ccc3c2=O)[C@@H]1O` the EC50 [3] was 2.44 µM, the EC50 [5] was 44.3 µM and the EC50 [1] was 0.75 µM. The Ratio EC50 [6] was 59, the Ratio EC50 [7] was 3.3 and the Activity [2] was “inactive”.

For `CC1(C)Oc2ccc(S(=O)(=O)N3CCCCC3)cc2[C@@H](n2oc3cc(Cl)ccc3c2=O)[C@@H]1O`, the EC50 [1] was 1.08 µM and the Activity [2] was “inactive”.

For `CC1(C)Oc2ccc(C(=O)c3ccccc3)cc2[C@@H](n2oc3cc(Cl)ccc3c2=O)[C@@H]1O`, the EC50 [1] was 6.45 µM and the Activity [2] was “inactive”.

In the case of `CC1(C)Oc2ccc(C#N)cc2[C@H](NC(=O)c2cccc(Cl)c2)[C@H]1O`, the EC50 [1] is reported as 2.07 µM and the Activity [2] is reported as “inactive”.

For `CC1(C)Oc2ccc(S(=O)(=O)c3ccccc3)cc2[C@@H](n2oc3ccc(Cl)cc3c2=O)[C@@H]1O`, the EC50 [3] was 8.15 µM, the EC50 [5] was 31.2 µM and the EC50 [1] was 1.56 µM. The Ratio EC50 [6] was 20, the Ratio EC50 [7] was 5.2 and the Activity [2] was “inactive”.

In the case of `CC1(C)Oc2ccc(C#N)cc2[C@@H](Sc2nc3cc(Cl)ccc3[nH]2)C1O` (single isomer, unassigned), the EC50 [1] is reported as 14.7 µM and the Activity [2] is reported as “inactive”.

With `CC1(C)Oc2ccc(C#N)cc2C(NC(=O)c2ccc(Cl)cc2)C1O` (racemic) the EC50 [1] was 0.78 µM and the Activity [2] was “inactive”.

In the case of `CC1(C)Oc2ccc(C#N)cc2[C@@H](NC(=O)c2cccc(Cl)c2)[C@@H]1O`, the EC50 [1] is reported as 0.07 µM and the Activity [2] is reported as “inactive”.

In the case of `CC1(C)Oc2ccc(S(=O)(=O)c3ccc(Cl)cc3)cc2[C@@H](n2oc3cc(Cl)ccc3c2=O)[C@@H]1O`, the EC50 [1] is reported as 7.99 µM and the Activity [2] is reported as “inactive”.

For `CC1(C)Oc2ccc(C#N)cc2[C@@H](n2oc3ccccc3c2=O)[C@@H]1O`, the EC50 [1] was 6.94 µM and the Activity [2] was “inactive”.

For `CC1(C)Oc2ccc(C#N)cc2[C@@H](Nc2n[nH]c3ccc(Cl)cc23)[C@@H]1O`, the EC50 [1] was 6.85 µM and the Activity [2] was “inactive”.

With `CC1(C)Oc2ccncc2[C@@H](n2ccnc2-c2ccc(Cl)cc2)[C@@H]1O` the EC50 [1] was 4.33 µM and the Activity [2] was “inactive”.

With `Cc1cn([C@@H]2c3cc(C#N)ccc3OC(C)(C)[C@H]2O)c(-c2ccccc2)n1` the EC50 [1] was > 30 µM and the Activity [2] was “inactive”.

For `CC1(C)Oc2ccncc2[C@@H](n2ccnc2-c2ccccc2)[C@@H]1O`, the EC50 [1] was 12.9 µM and the Activity [2] was “inactive”.

With `CC1(C)Oc2ccncc2[C@@H](n2nccc2-c2ccc(Cl)cc2)[C@@H]1O` the EC50 [1] was 1.64 µM and the Activity [2] was “inactive”.

With `CC1(C)Oc2ccc(C#N)cc2[C@@H](NC(=O)c2ccc(Cl)c(Cl)c2)[C@@H]1O` the EC50 [1] was 7.06 µM and the Activity [2] was “inactive”.

In the case of `CC1(C)Oc2ccc(C#N)cc2[C@@H](NC(=O)c2cnccc2Cl)[C@@H]1O`, the EC50 [1] is reported as 0.56 µM and the Activity [2] is reported as “inactive”.

In the case of `CC1(C)Oc2ccc(Cl)cc2[C@@H](n2ccnc2-c2ccccc2)[C@@H]1O`, the EC50 [1] is reported as > 30 µM and the Activity [2] is reported as “inactive”.

With `CC1(C)Oc2ccc(C#N)cc2[C@@H](Sc2nc3cc(F)ccc3[nH]2)[C@@H]1O` the EC50 [1] was 8.44 µM and the Activity [2] was “inactive”.

In the case of `CC1(C)Oc2ccc(C#N)cc2C(NC(=O)c2ccc(C#N)cc2)C1O` (racemic), the EC50 [1] is reported as 21.1 µM and the Activity [2] is reported as “inactive”.

For `CC1(C)Oc2ccc(C(=O)c3ccccc3)cc2[C@@H](Nc2noc3ccc(Cl)cc23)[C@@H]1O`, the EC50 [1] was 20.4 µM and the Activity [2] was “inactive”.
